Test results published in article PMC12840579 (Biomedicine & pharmacotherapy = Biomedecine & …, 2025).

Key:
ADAM10 = target: T1, ADAM10 (Homo sapiens, UniProt O14672); test: ADAM10 fluorogenic proteolytic activity assay; assay type: biochemical; details: GM6001 10 μM
T1 sequence (O14672 214-748): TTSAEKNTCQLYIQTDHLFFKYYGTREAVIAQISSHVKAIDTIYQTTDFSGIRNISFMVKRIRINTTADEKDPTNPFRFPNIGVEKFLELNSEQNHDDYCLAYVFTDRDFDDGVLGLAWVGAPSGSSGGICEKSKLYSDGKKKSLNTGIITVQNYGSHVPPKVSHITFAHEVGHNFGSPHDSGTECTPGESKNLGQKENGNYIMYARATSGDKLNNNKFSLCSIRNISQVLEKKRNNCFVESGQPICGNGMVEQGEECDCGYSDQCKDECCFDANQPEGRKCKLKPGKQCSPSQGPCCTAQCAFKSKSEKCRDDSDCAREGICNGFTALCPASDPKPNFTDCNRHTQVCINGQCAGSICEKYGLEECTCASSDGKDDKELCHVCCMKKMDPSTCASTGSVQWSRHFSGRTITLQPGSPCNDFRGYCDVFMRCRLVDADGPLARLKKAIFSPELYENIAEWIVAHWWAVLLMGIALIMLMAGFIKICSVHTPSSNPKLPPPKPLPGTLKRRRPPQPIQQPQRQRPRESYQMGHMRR
How it was run: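 Recombinant ADAM10 from a fluorogenic assay kit, pre-incubated with test compound at the indicated concentrations for 30 min at room temperature, then substrate added. Substrate cleavage read by fluorescence (ex 485 nm, em 530 nm). GM6001 was the positive control. Triplicate runs, mean ± SEM (n = 3).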

ADAM17 = ADAM17 (Homo sapiens, UniProt P78536); test: ADAM17 fluorogenic proteolytic activity assay; assay type: biochemical; details: GM6001 10 μM
Sequence of ADAM17 (P78536 215-824): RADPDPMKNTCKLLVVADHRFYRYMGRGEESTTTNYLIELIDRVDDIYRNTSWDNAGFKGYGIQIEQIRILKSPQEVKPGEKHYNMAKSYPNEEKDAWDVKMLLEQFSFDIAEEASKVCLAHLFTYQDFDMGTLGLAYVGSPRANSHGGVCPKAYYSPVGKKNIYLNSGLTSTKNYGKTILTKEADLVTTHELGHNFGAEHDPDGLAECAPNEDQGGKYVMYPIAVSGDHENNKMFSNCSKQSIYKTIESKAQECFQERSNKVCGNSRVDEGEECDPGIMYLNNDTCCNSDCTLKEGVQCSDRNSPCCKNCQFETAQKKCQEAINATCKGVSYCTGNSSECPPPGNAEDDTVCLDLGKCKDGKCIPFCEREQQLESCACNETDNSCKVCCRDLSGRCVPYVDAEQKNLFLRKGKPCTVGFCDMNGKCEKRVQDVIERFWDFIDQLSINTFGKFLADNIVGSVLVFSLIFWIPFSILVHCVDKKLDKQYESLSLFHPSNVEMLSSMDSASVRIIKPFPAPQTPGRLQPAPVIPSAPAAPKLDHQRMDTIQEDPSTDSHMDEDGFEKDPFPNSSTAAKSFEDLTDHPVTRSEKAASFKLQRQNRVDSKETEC

[1] = test system: wild-type HEK293 cells lacking TREM2/DAP12 expression; test: Intracellular calcium measurement; assay type: cell-based, human
How it was run: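 Wild-type HEK293 cells lacking TREM2/DAP12 were grown in 96-well clear-bottom black plates. They were loaded for 1 h with Fluo-4 NW dye in 100 μL assay buffer, then test compound was added. Fluorescence was captured on an automated imaging system. Ionomycin served as the control for intact calcium signalling.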

[2] = test system: TREM2 signaling (SYK phosphorylation Y525/526) in HEK293-hTREM2/DAP12 cells; test: Phospho-SYK AlphaLISA in HEK293-hTREM2/DAP12 cells; assay type: cell-based, human
How it was run: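 HEK-hTREM2/DAP12 cells were seeded at 5 × 10⁴ per well in DMEM with 10% FBS and held 24 h at 37 °C, 5% CO2. Medium was replaced with compound in complete medium, DMSO as vehicle. Time course: 25 μM for 5, 15, 30 or 60 min. Dose series: 5–100 μM final for 60 min. Kit-lysed cells were assayed for pSYK Y525/526 by two-antibody bead AlphaLISA; 3 independent experiments, n=6 per condition, mean ± SEM.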

[3] = test system: BV2 murine microglial cells; test: Phagocytosis assay with fluorescent latex beads; assay type: cell-based; details: 25 μM, 30 min before beads (30 min)
How it was run: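 Murine BV2 microglia were serum-starved, then exposed to 25 μM test compound or DMSO vehicle for 30 min. Green fluorescent latex beads were added for a further 30 min at 37 °C. Cells were washed with ice-cold PBS, fixed in 4% PFA, immunostained for IBA1 and imaged by fluorescence microscopy. A phagocytic cell was an IBA1+ cell with ≥1 internalised bead, expressed as % of vehicle; mean ± SEM (n = 3).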

[4] = 25 μM, time-course 5-60 minutes

## CNC(=O)[C@H](Cc1c[nH]c2ccccc12)NC(=O)[C@@H](CC(=O)NO)CC(C)C [GM6001]
ADAM10
  effect on ADAM10 protease activity (positive control): potently inhibited
ADAM17
  effect on ADAM17 protease activity (positive control): potently inhibited

## C[C@H](CCC(=O)O)C[C@H](C)C[C@H](C)C(=O)/C=C(\O)[C@H](C)C[C@H](C)C/C=C/[C@@H](C)[C@@H](O)[C@@H](C)[C@@H](O)C[C@@H]1CC[C@@](C)([C@H]2CC[C@@](C)([C@@H](C)O)O2)O1 [ionomycin]
[1]; ionomycin 10 μM
  calcium response in wild-type cells: ~ 8 fold

## VG-3927
[2]; [4]
  time at which SYK phosphorylation is first detected: 5 min
  time of peak SYK phosphorylation: 60 min
[2]; 60 minutes treatment, 5-100 μM
  concentration of maximal SYK phosphorylation: 25 µM
  lowest concentration with SYK phosphorylation: 5 µM
[1]; VG-3927 30 μM
  calcium mobilization in wild-type cells: neither VG-3927 (30 μM) nor As48 (100 μM) elicited any detectable calcium mobilization
[3]
  increase in proportion of phagocytic cells vs vehicle: approximately 45%
